Data: ChEMBL document CHEMBL4765230, “Discovery of Orally Efficacious Phosphoinositide 3-Kinase δ Inhibitors with Improved Metabolic Stability” (J Med Chem, 2016)

Experiments:
[1] = Volume of distribution at steady state in Sprague-Dawley rat at 1 mg/kg, iv measured over 24 hrs by LC/MS/MS analysis; assay type: ADME, organism-based; conditions: in vivo, read-out: Vdss
Outline: (§1)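 Single intravenous dose of 1 mg/kg. Vehicles: rats and dogs 5% ethanol/55% PEG 400/40% water; cynomolgus monkeys 5% ethanol/22% PEG 400/73% water; rhesus monkeys 5% ethanol/25% PEG 400/70% water. Plasma concentration–time data gave Vss and iv half-life. Reported as mean ± SD, n = 3.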

[2] = Clearance in rhesus monkey at 1 mg/kg, iv measured over 24 hrs by LC/MS/MS analysis; assay type: ADME, organism-based, Macaca mulatta; conditions: in vivo
Outline: (§2)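 Intravenous 1 mg/kg and oral 5 mg/kg doses. Vehicle: 5% ethanol/55% PEG 400/40% water for rats and dogs; 5% ethanol/22% PEG 400/73% water for cynomolgus; 5% ethanol/25% PEG 400/70% water for rhesus. Half-life and MRT from iv; mean ± SD, n = 3 per route.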

[3] = Volume of distribution at steady state in dog at 1 mg/kg, iv; assay type: ADME, organism-based, Canis lupus familiaris; conditions: in vivo, read-out: Vdss
Outline: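 Rats and dog received 1 mg/kg intravenously, formulated in 12% w/v Captisol in water. Volume of distribution was taken at steady state from the iv plasma profile. Three animals per dosing route.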

[4] = AUC infinity in Lewis rat at 1 to 5 mg/kg, po administered as single dose; assay type: ADME, organism-based; conditions: in vivo, dose 1-5 mg/kg
Outline: (§3)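 Female Lewis rats given a single oral dose of 1 or 5 mg/kg; plasma concentration–time profiles determined; mean ± SD, n = 3.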

[5] = MRT in Sprague-Dawley rat at 1 mg/kg, iv measured over 24 hrs by LC/MS/MS analysis; assay type: ADME, organism-based; conditions: in vivo; outline: as §2
[6] = Terminal half life in rhesus monkey at 1 mg/kg, iv measured over 24 hrs by LC/MS/MS analysis; assay type: ADME, organism-based, Macaca mulatta; conditions: in vivo, read-out: beta t1/2 (converted); outline: as §1
[7] = Clearance in Sprague-Dawley rat at 1 mg/kg, iv measured over 24 hrs by LC/MS/MS analysis; assay type: ADME, organism-based; conditions: in vivo; outline: as §2
Rattus norvegicus [8] = experiment: Antiarthritic activity in Lewis rat model of Freund's incomplete adjuvant-induced arthritis assessed as inhibition of pannus formation at 0.3 to 3 mg/kg, po bid administered for 7 days at 12 hrs interval starting from day 10 to day 16 post-immunization by microscopic analysis relative to control; assay type: functional; design: scale not given: the % may be the effect or the level left; conditions: dose 0.3-3 mg/kg, time 7 day
Outline: (§4)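 Female Lewis rats with established collagen-induced arthritis dosed orally twice daily for 7 days at 0.3, 1 and 3 mg/kg, starting day 10 after second collagen immunization. Joint histopathology scored for pannus formation, cartilage damage, bone resorption and periosteal bone formation; ED50 derived. n = 8/treatment group, n = 4 normal controls.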

[9] = Terminal half life in Sprague-Dawley rat at 1 mg/kg, iv measured over 24 hrs by LC/MS/MS analysis; assay type: ADME, organism-based; conditions: in vivo, read-out: beta t1/2 (converted); outline: as §1
[10] = In vivo inhibition of PI3Kdelta in Lewis rat model of Freund's incomplete adjuvant-induced arthritis at 1 mg/kg, po bid administered for 7 days at 12 hrs interval starting from day 10 to day 16 post-immunization relative to control; assay type: functional; conditions: 168 h, time 7 day
Outline: (§5)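 CIA Lewis rats dosed orally twice daily for 7 days at 0.3, 1 or 3 mg/kg; blood/plasma drug levels taken on day 7, 12 h after final dose, and related to PI3Kδ inhibition at trough.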

[11] = In vivo inhibition of PI3Kdelta in Lewis rat model of Freund's incomplete adjuvant-induced arthritis at 0.3 mg/kg, po bid administered for 7 days at 12 hrs interval starting from day 10 to day 16 post-immunization relative to control; assay type: functional; conditions: 168 h, time 7 day; outline: as §5
[12] = Selectivity index, ratio of IC50 for inhibition of recombinant human full-length N-terminal His-tagged PI3K p110beta/p85alpha to IC50 for inhibition of human full length PI3K p110delta/p85alpha
[13] = Cmax in Lewis rat at 5 mg/kg, po administered as single dose measured at 2 hrs; assay type: ADME, organism-based; design: route oral, dose 5 mg/kg, time 2 hrs; conditions: in vivo; outline: as §3
Rattus norvegicus [14] = experiment: Antiarthritic activity in Lewis rat model of Freund's incomplete adjuvant-induced arthritis assessed as inhibition of cartilage damage at 0.3 to 3 mg/kg, po bid administered for 7 days at 12 hrs interval starting from day 10 to day 16 post-immunization by microscopic analysis relative to control; assay type: functional; design: scale not given: the % may be the effect or the level left; conditions: dose 0.3-3 mg/kg, time 7 day; outline: as §4
[15] = Inhibition of PI3Kdelta in rat whole blood assessed as reduction in anti-IgD induced B-cell activation by measuring decrease in CD86 surface expression by flow cytometry analysis
Rattus norvegicus [16] = species: Rattus norvegicus; experiment: as above
[17] = biological target: Phosphatidylinositol 4,5-bisphosphate 3-kinase catalytic subunit gamma isoform (Homo sapiens, UniProt P48736); experiment: Inhibition of human full length PI3K p110gamma using […] as substrate measured after 30 mins by TR-FRET assay
[18] = MRT in Beagle dog at 1 mg/kg, iv measured over 24 hrs by LC/MS/MS analysis; assay type: ADME, organism-based, Canis lupus familiaris; conditions: in vivo; outline: as §2
Rattus norvegicus [19] = experiment: Antiarthritic activity in Lewis rat model of Freund's incomplete adjuvant-induced arthritis assessed as inhibition of bone resorption at 0.3 to 3 mg/kg, po bid administered for 7 days at 12 hrs interval starting from day 10 to day 16 post-immunization by microscopic analysis relative to control; assay type: functional; design: scale not given: the % may be the effect or the level left; conditions: dose 0.3-3 mg/kg, time 7 day; outline: as §4
[20] = biological target: PI3-kinase p110-alpha/p85-alpha (Homo sapiens, UniProt P42336); experiment: Inhibition of human full length PI3K p110alpha/p85alpha using […] as substrate measured after 30 mins by TR-FRET assay; assay type: protein-complex assay
[21] = Chemical stability of the compound at pH 2 phosphate buffer assessed as time required for 90% hydrolytic degradation at 100 ug/ml and 40 degreeC by UPLC-UV analysis; assay type: physicochemical; conditions: in the assay text read “10% hydrolytic degradation” for “90% hydrolytic degradation”, dose 100 µg/ml
Outline: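 Compound diluted from acetonitrile or DMSO stock to 100 μg/mL final in 50 mM phosphate buffer, pH 2 (or pH 7), ionic strength 0.15 M NaCl, 40 °C in autosampler. Timed injections analysed by reverse-phase UPLC-UV (220 nm); pseudo-first-order kobs from ln c vs time; t50 and t90 calculated.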

Chain of Phosphatidylinositol 4,5-bisphosphate 3-kinase catalytic subunit gamma isoform (P48736 whole entry, canonical isoform): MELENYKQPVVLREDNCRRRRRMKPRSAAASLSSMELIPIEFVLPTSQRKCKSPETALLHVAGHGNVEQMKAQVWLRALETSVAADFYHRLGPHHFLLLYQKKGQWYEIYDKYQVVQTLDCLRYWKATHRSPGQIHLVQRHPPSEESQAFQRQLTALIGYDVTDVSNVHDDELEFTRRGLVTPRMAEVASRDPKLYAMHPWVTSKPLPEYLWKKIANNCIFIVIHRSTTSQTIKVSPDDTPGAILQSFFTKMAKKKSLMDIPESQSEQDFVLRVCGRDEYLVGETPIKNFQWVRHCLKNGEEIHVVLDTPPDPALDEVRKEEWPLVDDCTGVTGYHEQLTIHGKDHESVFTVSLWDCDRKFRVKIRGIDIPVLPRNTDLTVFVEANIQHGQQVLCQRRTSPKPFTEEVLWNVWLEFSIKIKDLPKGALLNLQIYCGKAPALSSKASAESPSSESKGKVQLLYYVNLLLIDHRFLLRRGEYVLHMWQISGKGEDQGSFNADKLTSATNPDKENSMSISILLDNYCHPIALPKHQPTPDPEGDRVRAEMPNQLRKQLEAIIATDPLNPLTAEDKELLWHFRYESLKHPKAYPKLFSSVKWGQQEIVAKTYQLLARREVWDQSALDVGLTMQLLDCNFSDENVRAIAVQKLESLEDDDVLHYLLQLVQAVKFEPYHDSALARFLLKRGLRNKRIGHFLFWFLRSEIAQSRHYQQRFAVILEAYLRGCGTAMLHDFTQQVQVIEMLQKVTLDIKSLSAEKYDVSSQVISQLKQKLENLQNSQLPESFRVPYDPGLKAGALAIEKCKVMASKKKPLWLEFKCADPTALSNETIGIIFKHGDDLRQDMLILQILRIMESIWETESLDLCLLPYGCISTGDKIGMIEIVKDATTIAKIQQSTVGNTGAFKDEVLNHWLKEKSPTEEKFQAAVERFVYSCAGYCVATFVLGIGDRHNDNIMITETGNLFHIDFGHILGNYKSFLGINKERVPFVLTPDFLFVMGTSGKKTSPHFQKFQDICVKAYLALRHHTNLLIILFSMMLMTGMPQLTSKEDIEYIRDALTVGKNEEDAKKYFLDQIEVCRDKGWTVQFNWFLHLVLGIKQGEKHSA
Chain of PI3-kinase p110-alpha/p85-alpha (P27986 whole entry): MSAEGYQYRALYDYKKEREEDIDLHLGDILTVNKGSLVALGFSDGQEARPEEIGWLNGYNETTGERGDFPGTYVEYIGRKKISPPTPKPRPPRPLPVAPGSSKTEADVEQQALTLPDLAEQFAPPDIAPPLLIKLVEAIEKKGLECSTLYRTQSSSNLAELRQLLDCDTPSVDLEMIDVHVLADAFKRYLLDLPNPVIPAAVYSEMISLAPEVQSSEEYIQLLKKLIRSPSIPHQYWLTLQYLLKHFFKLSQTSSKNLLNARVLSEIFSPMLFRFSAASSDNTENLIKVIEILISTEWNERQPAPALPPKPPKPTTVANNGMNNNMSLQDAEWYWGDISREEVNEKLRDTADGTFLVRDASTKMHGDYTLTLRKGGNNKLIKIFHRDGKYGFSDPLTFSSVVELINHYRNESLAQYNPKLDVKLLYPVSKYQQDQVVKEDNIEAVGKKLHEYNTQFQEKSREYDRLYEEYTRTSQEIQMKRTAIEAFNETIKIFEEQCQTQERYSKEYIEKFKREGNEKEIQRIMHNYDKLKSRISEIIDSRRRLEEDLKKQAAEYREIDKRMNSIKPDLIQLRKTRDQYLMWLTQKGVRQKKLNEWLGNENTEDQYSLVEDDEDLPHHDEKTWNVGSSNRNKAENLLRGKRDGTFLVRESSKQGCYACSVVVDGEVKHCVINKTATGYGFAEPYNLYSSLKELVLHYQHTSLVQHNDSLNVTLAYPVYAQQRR
Chain of PI3-kinase p110-alpha/p85-alpha (P42336 whole entry): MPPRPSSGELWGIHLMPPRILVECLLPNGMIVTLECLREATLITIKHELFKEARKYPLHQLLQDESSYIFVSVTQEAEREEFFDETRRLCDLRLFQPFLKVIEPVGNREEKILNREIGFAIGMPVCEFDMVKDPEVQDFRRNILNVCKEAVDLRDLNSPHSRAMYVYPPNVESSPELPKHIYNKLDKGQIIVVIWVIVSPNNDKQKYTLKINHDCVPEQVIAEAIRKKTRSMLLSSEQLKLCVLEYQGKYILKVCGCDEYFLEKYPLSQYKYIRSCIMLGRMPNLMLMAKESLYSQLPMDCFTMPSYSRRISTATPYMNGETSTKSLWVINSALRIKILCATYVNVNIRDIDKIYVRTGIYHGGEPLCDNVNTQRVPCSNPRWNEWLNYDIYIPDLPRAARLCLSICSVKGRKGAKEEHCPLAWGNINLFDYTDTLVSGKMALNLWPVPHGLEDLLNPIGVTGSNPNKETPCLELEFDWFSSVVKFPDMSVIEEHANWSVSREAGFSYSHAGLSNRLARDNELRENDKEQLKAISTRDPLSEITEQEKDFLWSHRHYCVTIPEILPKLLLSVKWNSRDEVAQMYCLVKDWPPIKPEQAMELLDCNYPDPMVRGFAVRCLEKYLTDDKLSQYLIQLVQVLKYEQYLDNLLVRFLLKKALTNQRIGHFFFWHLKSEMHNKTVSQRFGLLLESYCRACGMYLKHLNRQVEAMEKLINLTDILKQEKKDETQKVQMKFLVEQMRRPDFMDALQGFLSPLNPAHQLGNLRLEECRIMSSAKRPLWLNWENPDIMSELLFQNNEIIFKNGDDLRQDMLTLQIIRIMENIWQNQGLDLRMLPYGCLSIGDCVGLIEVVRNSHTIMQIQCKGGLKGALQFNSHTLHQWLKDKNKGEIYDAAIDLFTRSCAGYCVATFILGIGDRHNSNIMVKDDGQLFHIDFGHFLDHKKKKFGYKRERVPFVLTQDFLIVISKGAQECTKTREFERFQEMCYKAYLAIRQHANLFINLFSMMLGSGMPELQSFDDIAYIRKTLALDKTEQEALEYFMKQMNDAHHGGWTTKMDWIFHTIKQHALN

## N#Cc1c(N)nc(N)nc1N[C@H](c1nc2c(F)ccc(Cl)c2c(=O)n1-c1cccnc1)C1CC1 [GS-9901]
[1]
  Vd: 0.83 L/kg
[2]
  clearance: 11.7 mL/min/kg
[3]
  Vd: 1.03 L/kg
[4]
  AUC(0-inf): 16 µM·h
[5]
  MRT: 1.95 h
[6]
  half-life: 2.45 h
[7]
  clearance: 7.17 mL/min/kg
Rattus norvegicus [8]
  Activity: 58%
[9]
  half-life: 2.04 h
[10]
  inhibition in vivo at 1 mg/kg: 80%
[11]
  inhibition in vivo at 0.3 mg/kg: 60%
[12]
  Ratio IC50: 100
[13]
  Cmax: 1780 nM
Rattus norvegicus [14]
  Activity: 50%
[15]
  EC50: 1.6 nM
Rattus norvegicus [16]
  EC90: 31.5 nM
[17]
  IC50: 190 nM
[18]
  MRT: 2.01 h
Rattus norvegicus [19]
  Activity: 50%
[20]
  IC50: 750 nM
[21]
  Time: 3.1 h
